Results as given in ChEMBL document CHEMBL5260840 (J Med Chem, 2019).

Tests used:
[1] = target: T1, von Hippel-Lindau disease tumor suppressor/Bromodomain-containing protein 9 (Homo sapiens) (UniProt Q9H8M2+P40337); assay: PROTAC activity at VHL/BRD9 in human HeLa cells assessed as remaining BRD9 protein level at 1 uM incubated for 16 hrs by Western blot analysis relative to control; format: cell-based
Outline: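 HeLa cells treated with compound for the stated time before harvest; BRD9, BRD7 and β-actin detected by Western blot with β-actin loading control; band intensities quantified.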

[2] = target: T2, von Hippel-Lindau disease tumor suppressor/Bromodomain-containing protein 7 (Homo sapiens) (UniProt Q9NPI1+P40337); assay: PROTAC activity at VHL/BRD7 in human HeLa cells assessed as remaining BRD7 protein level at 1 uM incubated for 4 hrs by Western blot analysis relative to control; format: cell-based
[3] = target: T2, von Hippel-Lindau disease tumor suppressor/Bromodomain-containing protein 7 (Homo sapiens); assay: PROTAC activity at VHL/BRD7 in human HeLa cells assessed as remaining BRD7 protein level at 1 uM incubated for 16 hrs by Western blot analysis relative to control; format: cell-based
[4] = target: T1, von Hippel-Lindau disease tumor suppressor/Bromodomain-containing protein 9 (Homo sapiens); assay: PROTAC activity at VHL/BRD9 in human Ri-1 cells assessed as remaining BRD9 protein level at 1 uM incubated for 2 hrs by Western blot analysis relative to control; format: cell-based
Outline: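 Ri-1 cells exposed to compound for the stated time before harvest; BRD9, BRD7 and β-actin measured by Western blot, band intensities quantified and set against DMSO-treated control.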

[5] = target: T2, von Hippel-Lindau disease tumor suppressor/Bromodomain-containing protein 7 (Homo sapiens); assay: PROTAC activity at VHL/BRD7 in human Ri-1 cells assessed as remaining BRD7 protein level at 1 uM incubated for 2 hrs by Western blot analysis relative to control; format: cell-based
[6] = tested on: A204; assay: Antiproliferative activity against human A204 cells assessed as inhibition of cell growth incubated for 7 days by CellTiterGlo assay; format: functional, cell-based; conditions: A204, 168 h
[7] = tested on: EOL1; assay: Antiproliferative activity against human EOL1 cells assessed as inhibition of cell growth incubated for 7 days by CellTiterGlo assay; format: functional, cell-based; conditions: EOL1, 168 h
[8] = target: T3, Protein cereblon/Bromodomain-containing protein 9 (Homo sapiens) (UniProt Q9H8M2+Q96SW2); assay: PROTAC activity at CRBN/BRD9 in human HeLa cells assessed as remaining BRD9 protein level at 1 uM incubated for 4 hrs by Western blot analysis relative to control; format: cell-based
Outline: (§1)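 Cells given 1 µM compound before harvest: HeLa 4 h, RI-1 2 h and 8 h. BRD9, BRD7 and β-actin detected by Western blot; band intensities quantified.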

[9] = target: T3, Protein cereblon/Bromodomain-containing protein 9 (Homo sapiens); assay: PROTAC activity at CRBN/BRD9 in human HeLa cells assessed as remaining BRD9 protein level at 1 uM incubated for 16 hrs by Western blot analysis relative to control; format: cell-based
Outline: (§2)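 HeLa cells given 1 µM compound for 16 h before harvest. BRD9, BRD7 and β-actin detected by Western blot; band intensities quantified.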

[10] = target: T4, Protein cereblon/Bromodomain-containing protein 7 (Homo sapiens) (UniProt Q9NPI1+Q96SW2); assay: PROTAC activity at CRBN/BRD7 in human HeLa cells assessed as remaining BRD7 protein level at 1 uM incubated for 4 hrs by Western blot analysis relative to control; format: cell-based; outline: as §1
[11] = target: T4, Protein cereblon/Bromodomain-containing protein 7 (Homo sapiens); assay: PROTAC activity at CRBN/BRD7 in human HeLa cells assessed as remaining BRD7 protein level at 1 uM incubated for 16 hrs by Western blot analysis relative to control; format: cell-based; outline: as §2

T1 sequence (P40337 whole entry, looked up): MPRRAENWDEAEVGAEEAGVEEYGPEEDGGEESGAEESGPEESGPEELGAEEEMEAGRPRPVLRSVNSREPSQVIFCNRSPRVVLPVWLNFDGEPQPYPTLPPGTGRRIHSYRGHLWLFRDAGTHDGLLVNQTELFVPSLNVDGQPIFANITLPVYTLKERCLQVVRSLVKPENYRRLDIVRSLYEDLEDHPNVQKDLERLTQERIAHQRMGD
T1 sequence (Q9H8M2 whole entry, looked up): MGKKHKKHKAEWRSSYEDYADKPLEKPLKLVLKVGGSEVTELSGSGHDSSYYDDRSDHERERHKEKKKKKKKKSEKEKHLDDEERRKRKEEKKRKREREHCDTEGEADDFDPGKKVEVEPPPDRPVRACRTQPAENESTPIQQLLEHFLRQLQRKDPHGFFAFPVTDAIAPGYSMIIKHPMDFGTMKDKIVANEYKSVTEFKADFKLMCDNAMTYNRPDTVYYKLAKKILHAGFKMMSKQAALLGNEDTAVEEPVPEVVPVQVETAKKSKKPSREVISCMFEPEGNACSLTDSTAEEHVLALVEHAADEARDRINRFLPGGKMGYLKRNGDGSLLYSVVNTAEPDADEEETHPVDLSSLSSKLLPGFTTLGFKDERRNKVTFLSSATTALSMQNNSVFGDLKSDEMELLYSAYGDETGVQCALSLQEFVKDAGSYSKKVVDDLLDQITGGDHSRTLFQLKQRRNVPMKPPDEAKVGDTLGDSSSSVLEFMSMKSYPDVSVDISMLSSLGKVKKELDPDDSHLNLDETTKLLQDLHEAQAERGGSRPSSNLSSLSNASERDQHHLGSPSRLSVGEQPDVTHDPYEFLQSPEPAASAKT
T2 sequence (P40337 whole entry, looked up): as the sequence (P40337 whole entry, looked up) above
T2 sequence (Q9NPI1 whole entry, looked up): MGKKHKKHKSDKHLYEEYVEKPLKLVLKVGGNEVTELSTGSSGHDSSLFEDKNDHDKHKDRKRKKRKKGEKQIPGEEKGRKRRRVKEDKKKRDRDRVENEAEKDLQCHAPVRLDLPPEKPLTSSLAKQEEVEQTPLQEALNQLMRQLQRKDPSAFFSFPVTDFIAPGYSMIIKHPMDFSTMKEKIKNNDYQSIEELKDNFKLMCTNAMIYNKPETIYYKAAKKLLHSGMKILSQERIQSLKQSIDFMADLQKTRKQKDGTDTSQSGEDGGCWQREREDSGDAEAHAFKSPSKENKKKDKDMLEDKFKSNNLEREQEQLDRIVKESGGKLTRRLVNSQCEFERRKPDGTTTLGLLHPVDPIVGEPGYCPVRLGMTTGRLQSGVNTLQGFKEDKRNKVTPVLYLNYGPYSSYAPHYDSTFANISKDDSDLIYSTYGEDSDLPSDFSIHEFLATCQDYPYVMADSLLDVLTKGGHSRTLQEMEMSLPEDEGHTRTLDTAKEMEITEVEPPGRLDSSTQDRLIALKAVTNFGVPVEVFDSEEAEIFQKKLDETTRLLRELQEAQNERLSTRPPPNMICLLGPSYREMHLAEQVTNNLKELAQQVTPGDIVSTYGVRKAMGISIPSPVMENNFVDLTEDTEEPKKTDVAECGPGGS
T4 sequence (Q96SW2 whole entry, looked up): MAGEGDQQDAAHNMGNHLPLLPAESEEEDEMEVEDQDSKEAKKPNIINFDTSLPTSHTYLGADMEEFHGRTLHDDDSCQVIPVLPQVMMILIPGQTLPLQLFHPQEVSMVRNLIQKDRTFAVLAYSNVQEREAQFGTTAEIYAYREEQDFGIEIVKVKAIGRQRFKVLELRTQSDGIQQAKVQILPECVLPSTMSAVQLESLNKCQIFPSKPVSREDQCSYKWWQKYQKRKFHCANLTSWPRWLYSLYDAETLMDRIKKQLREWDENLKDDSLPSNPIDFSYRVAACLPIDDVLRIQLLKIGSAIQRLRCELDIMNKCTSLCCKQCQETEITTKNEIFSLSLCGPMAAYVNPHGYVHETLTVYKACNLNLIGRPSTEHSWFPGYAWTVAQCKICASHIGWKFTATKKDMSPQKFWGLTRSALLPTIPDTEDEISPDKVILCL
T4 sequence (Q9NPI1 whole entry, looked up): as the sequence (Q9NPI1 whole entry, looked up) above
T3 sequence (Q96SW2 whole entry, looked up): as the sequence (Q96SW2 whole entry, looked up) above
T3 sequence (Q9H8M2 whole entry, looked up): as the sequence (Q9H8M2 whole entry, looked up) above

SMILES	Activity [2] [%]	Activity [4] [%]	Activity [5] [%]	further results
COc1cc(-c2cn(C)c(=O)c3cnccc23)cc(OC)c1CN1CCN(CCOCCOCCOCCOCCOc2cc(-c3scnc3C)ccc2CNC(=O)[C@@H]2C[C@@H](O)CN2C(=O)[C@@H](NC(C)=O)C(C)(C)C)CC1	109			Activity [1]: 114%; Activity [3]: 98%
COc1cc(-c2cn(C)c(=O)c3cnccc23)cc(OC)c1CN1CC(NC(=O)COCCOCCOCCOc2cc(-c3scnc3C)ccc2CNC(=O)[C@@H]2C[C@@H](O)CN2C(=O)[C@@H](NC(=O)C2(F)CC2)C(C)(C)C)C1	103	89	98	
COc1cc(-c2cn(C)c(=O)c3cnccc23)c(OC)cc1CN1CCN(CCCCCOc2cc(-c3scnc3C)ccc2CNC(=O)[C@@H]2C[C@@H](O)CN2C(=O)[C@@H](NC(=O)C2(F)CC2)C(C)(C)C)CC1	151	65	65	
COc1cc(-c2cn(C)c(=O)c3cnccc23)cc(OC)c1CN1CC(NC(=O)COCCOCCOc2cc(-c3scnc3C)ccc2CNC(=O)[C@@H]2C[C@@H](O)CN2C(=O)[C@@H](NC(=O)C2(F)CC2)C(C)(C)C)C1	53	95	92	
COc1cc(-c2cn(C)c(=O)c3cnccc23)cc(OC)c1CN1CCN(CCOCCOCCOc2cc(-c3scnc3C)ccc2CNC(=O)[C@@H]2C[C@@H](O)CN2C(=O)[C@@H](NC(C)=O)C(C)(C)C)CC1	95			Activity [1]: 156%; Activity [3]: 107%
COc1cc(-c2cn(C)c(=O)c3cnccc23)c(OC)cc1CN1CCN(CCOCCOCCOc2cc(-c3scnc3C)ccc2CNC(=O)[C@@H]2C[C@@H](O)CN2C(=O)[C@@H](NC(=O)C2(F)CC2)C(C)(C)C)CC1	126	125	149	
COc1cc(-c2cn(C)c(=O)c3cnccc23)cc(OC)c1CN1CCN(CCCCCOCCOc2cc(-c3scnc3C)ccc2CNC(=O)[C@@H]2C[C@@H](O)CN2C(=O)[C@@H](NC(=O)C2(F)CC2)C(C)(C)C)CC1	98	69	83	
COc1cc(-c2cn(C)c(=O)c3cnccc23)cc(OC)c1CN(C)C	90			IC50 [6]: 0.372 µM; IC50 [7]: 0.0893 µM
COc1cc(-c2cn(C)c(=O)c3cnccc23)cc(OC)c1CN1CCN(CCOCCOCCOCCOCCOCC(=O)N[C@H](C(=O)N2C[C@H](O)C[C@H]2C(=O)NCc2ccc(-c3scnc3C)cc2)C(C)(C)C)CC1	104			Activity [1]: 112%; Activity [3]: 54%
COc1cc(-c2cn(C)c(=O)c3cnccc23)cc(OC)c1CN1CCN(C(=O)COCCOCCOCN[C@H](C(=O)N2C[C@H](O)C[C@H]2C(=O)NCc2ccc(-c3scnc3C)cc2)C(C)(C)C)CC1				Activity [1]: 73%; Activity [3]: 113%
COc1cc(-c2cn(C)c(=O)c3cnccc23)cc(OC)c1CN1CCN(CCCCCOCCOCC(=O)N[C@H](C(=O)N2C[C@H](O)C[C@H]2C(=O)NCc2ccc(-c3scnc3C)cc2)C(C)(C)C)CC1	106			Activity [1]: 61%; Activity [3]: 80%
COc1cc(-c2cn(C)c(=O)c3cnccc23)c(OC)cc1CN1CC(NC(=O)CCCCOc2cc(-c3scnc3C)ccc2CNC(=O)[C@@H]2C[C@@H](O)CN2C(=O)[C@@H](NC(=O)C2(F)CC2)C(C)(C)C)C1	54	110	131	
COc1cc(-c2cn(C)c(=O)c3cnccc23)cc(OC)c1CN1CCN(CCOCCOCCOCC(=O)N[C@H](C(=O)N2C[C@H](O)C[C@H]2C(=O)NCc2ccc(-c3scnc3C)cc2)C(C)(C)C)CC1	107			Activity [1]: 95%; Activity [3]: 106%
COc1cc(-c2cn(C)c(=O)c3cnccc23)c(OC)cc1CN1CC(NC(=O)COCCOCCOCCOc2cc(-c3scnc3C)ccc2CNC(=O)[C@@H]2C[C@@H](O)CN2C(=O)[C@@H](NC(=O)C2(F)CC2)C(C)(C)C)C1	138	95	85	
COc1cc(-c2cn(C)c(=O)c3cnccc23)cc(OC)c1CN1CCN(CCOCCOCCOCCOc2cc(-c3scnc3C)ccc2CNC(=O)[C@@H]2C[C@@H](O)CN2C(=O)[C@@H](NC(=O)C2(F)CC2)C(C)(C)C)CC1	182	105	125	
COc1cc(-c2cn(C)c(=O)c3cnccc23)cc(OC)c1CN1CC(NC(=O)CCCCOCCOc2cc(-c3scnc3C)ccc2CNC(=O)[C@@H]2C[C@@H](O)CN2C(=O)[C@@H](NC(=O)C2(F)CC2)C(C)(C)C)C1	31	92	106	

SMILES	Activity [2] [%]	Activity [4] [%]	Activity [5] [%]	further results
COc1cccc2c1C(=O)c1c(O)c3c(c(O)c1C2=O)C[C@@](O)(C(=O)CO)C[C@@H]3O[C@H]1C[C@H](N)[C@H](O)[C@H](C)O1 [DOXORUBICIN]				IC50 [6]: 0.00648 µM; IC50 [7]: 0.00127 µM
COc1cc(-c2cn(C)c(=O)c3cnccc23)c(OC)cc1CN1CCN(CCOCCOc2cc(-c3scnc3C)ccc2CNC(=O)[C@@H]2C[C@@H](O)CN2C(=O)[C@@H](NC(=O)C2(F)CC2)C(C)(C)C)CC1	3	94	98	
COc1cc(-c2cn(C)c(=O)c3cnccc23)cc(OC)c1CN(C)CC(=O)NCCOCCOCCNc1cccc2c1C(=O)N(C1CCC(=O)NC1=O)C2=O (stereo not given)				IC50 [6]: 0.0898 µM; IC50 [7]: 0.00487 µM
COc1cc(-c2cn(C)c(=O)c3cnccc23)cc(OC)c1CN1CC(NC(=O)CCCCOc2cc(-c3scnc3C)ccc2CNC(=O)[C@@H]2C[C@@H](O)CN2C(=O)[C@@H](NC(=O)C2(F)CC2)C(C)(C)C)C1	25	68	70	
COc1cc(-c2cn(C)c(=O)c3cnccc23)c(OC)cc1CN1CC(NC(=O)COCCOCCOc2cc(-c3scnc3C)ccc2CNC(=O)[C@@H]2C[C@@H](O)CN2C(=O)[C@@H](NC(=O)C2(F)CC2)C(C)(C)C)C1	280	103	120	
COc1cc(-c2cn(C)c(=O)c3cnccc23)cc(OC)c1CN1CCN(CCOCCOCCOCCOCC(=O)NCCNc2cccc3c2C(=O)N(C2CCC(=O)NC2=O)C3=O)CC1 (stereo not given)				Activity [8]: 19%; Activity [9]: 11%; Activity [10]: 106%; Activity [11]: 94%
COc1cc(-c2cn(C)c(=O)c3cnccc23)cc(OC)c1CN1CCN(CCOCCOCCOc2cc(-c3scnc3C)ccc2CNC(=O)[C@@H]2C[C@@H](O)CN2C(=O)[C@@H](NC(=O)C2(C#N)CC2)C(C)(C)C)CC1	88			Activity [1]: 63%; Activity [3]: 187%
COc1cc(-c2cn(C)c(=O)c3cnccc23)cc(OC)c1CN1CC(NC(=O)COCCOc2cc(-c3scnc3C)ccc2CNC(=O)[C@@H]2C[C@@H](O)CN2C(=O)[C@@H](NC(=O)C2(F)CC2)C(C)(C)C)C1	29	109	125	
COc1cc(-c2cn(C)c(=O)c3cnccc23)c(OC)cc1CN(C)C				IC50 [6]: 3.55 µM; IC50 [7]: 0.339 µM
COc1cc(-c2cn(C)c(=O)c3cnccc23)cc(OC)c1CN1CCN(CCOCCOCCOCCOCCOc2cc(-c3scnc3C)ccc2CNC(=O)[C@@H]2C[C@@H](O)CN2C(=O)[C@@H](NC(=O)C2(F)CC2)C(C)(C)C)CC1	110			Activity [1]: 97%; Activity [3]: 163%
COc1cc(-c2cn(C)c(=O)c3cnccc23)cc(OC)c1CN1CCN(CCOCCOCCOCCOCCOc2cc(-c3scnc3C)ccc2CNC(=O)[C@@H]2C[C@@H](O)CN2C(=O)[C@@H](NC(=O)C2(C#N)CC2)C(C)(C)C)CC1	89			Activity [1]: 98%; Activity [3]: 124%
COc1cc(-c2cn(C)c(=O)c3cnccc23)c(OC)cc1CN1CCN(CCOCCOCCOCCOc2cc(-c3scnc3C)ccc2CNC(=O)[C@@H]2C[C@@H](O)CN2C(=O)[C@@H](NC(=O)C2(F)CC2)C(C)(C)C)CC1	206	127	134	
COc1cc(-c2cn(C)c(=O)c3cnccc23)c(OC)cc1CN1CC(NC(=O)COCCOc2cc(-c3scnc3C)ccc2CNC(=O)[C@@H]2C[C@@H](O)CN2C(=O)[C@@H](NC(=O)C2(F)CC2)C(C)(C)C)C1	158	99	112	
COc1cc(-c2cn(C)c(=O)c3cnccc23)c(OC)cc1CN1CCN(CCCCCOCCOc2cc(-c3scnc3C)ccc2CNC(=O)[C@@H]2C[C@@H](O)CN2C(=O)[C@@H](NC(=O)C2(F)CC2)C(C)(C)C)CC1	336	89	102	
COc1cc(-c2cn(C)c(=O)c3cnccc23)c(OC)cc1CN1CC(NC(=O)CCCCOCCOc2cc(-c3scnc3C)ccc2CNC(=O)[C@@H]2C[C@@H](O)CN2C(=O)[C@@H](NC(=O)C2(F)CC2)C(C)(C)C)C1	250	94	97	
